In data set [1] the test system is Human immunodeficiency virus 1. As to the kind of experiment: Antiviral activity against HIV1 with reverse transcriptase K103N mutation in MT4 cells assessed as inhibition of viral induced cytopathic effect by MTT method. In kind it is functional, organism-based. The settings on record: Human immunodeficiency virus 1, MT4. Summed up: (§1)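 MT-4 cells infected with the HIV-1 NNRTI-resistant mutant strain. Viable cells scored at day 5 post-infection by the MTT tetrazolium colorimetric method. […] Values are means ± SD from at least two experiments.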
(Protection from cytopathic effect is a common read-out in antiviral testing.)

In data set [2] the test system is Human immunodeficiency virus 1. Nature of the data set: Antiviral activity against HIV1 with reverse transcriptase Y181C mutation in MT4 cells assessed as inhibition of viral induced cytopathic effect by MTT method. Type of data set: functional, organism-based. The settings on record: Human immunodeficiency virus 1, MT4. An outline of the steps: as §1
In data set [3] the test system is Human immunodeficiency virus 1. Nature of the data set: Antiviral activity against HIV1 with reverse transcriptase Y188L mutation in MT4 cells assessed as inhibition of viral induced cytopathic effect by MTT method. In kind it is functional, organism-based. The conditions noted are these: Human immunodeficiency virus 1, MT4. Summed up: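 MT-4 cells infected with the HIV-1 NNRTI-resistant mutant strain. Viable cells scored at day 5 post-infection by the MTT tetrazolium colorimetric method. Values are means ± SD from at least two experiments.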

Data set [4] in a line: Cytotoxicity against MT4 cells after 4 days by MTT method. In kind it is cell-based. The settings on record: human. Summed up:
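Mock-infected (noninfected) MT-4 cells, run in parallel with the antiviral test. Viable cells read by the MTT tetrazolium colorimetric method. […] Means ± SD from at least two experiments. The top concentration was limited where compounds precipitated in the culture medium.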
A general note: Tetrazolium assays rely on reduction of a dye to a coloured formazan, in cell work by metabolically active cells.

A short description of data set [5]: Selectivity index, ratio of CC50 for MT4 cells to EC50 for HIV1 NL43 infected MT4 cells. Type of data set: functional.
Data set [6] deals with Human immunodeficiency virus 1. As to the kind of experiment: Antiviral activity against HIV1 with reverse transcriptase IRLL98 mutation in MT4 cells assessed as inhibition of viral induced cytopathic effect by MTT method. Type of data set: functional, organism-based.
Data set [7] deals with Human immunodeficiency virus type 1 reverse transcriptase (Human immunodeficiency virus 1, UniProt Q72547). Nature of the data set: Inhibition of wild type HIV1 3B reverse transcriptase.
The target in data set [8] is Human immunodeficiency virus type 1 reverse transcriptase (Human immunodeficiency virus 1, UniProt Q72547, K103N). As to the kind of experiment: Inhibition of HIV1 reverse transcriptase K103N mutant.
For data set [9], the target named is Human immunodeficiency virus type 1 reverse transcriptase (Human immunodeficiency virus 1, UniProt Q72547, L100I). Nature of the data set: Inhibition of HIV1 reverse transcriptase L100I mutant.
Data set [10] deals with Human immunodeficiency virus type 1 reverse transcriptase (Human immunodeficiency virus 1, UniProt Q72547, V106A). Nature of the data set: Inhibition of HIV1 reverse transcriptase V106A mutant.
Data set [11] can be described thus: Inhibition of HIV1 reverse transcriptase Y1811 mutant. Details: species or system Human immunodeficiency virus 1. Summed up: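 Recombinant HIV-1 RT Y181I mutant, purified to >95%, 10 min preincubation with inhibitor. Radioactive nucleotide incorporation into poly(rA)/oligo(dT) 10:1 was followed at varied nucleotide substrate levels, sampling every 2 min for initial velocities. Inhibitor spanned 0.2–5 Ki. Ki came from Lineweaver-Burk and Dixon plots. Means ± SD of at least three experiments.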

Data set [12] has as its target Human immunodeficiency virus type 1 reverse transcriptase (Human immunodeficiency virus 1, UniProt Q72547, Y188L). Nature of the data set: Inhibition of HIV1 reverse transcriptase Y188L mutant.
For data set [13], the system named is Human immunodeficiency virus 1. As to the kind of experiment: Resistance index, ratio of Ki for HIV1 reverse transcriptase Y181I mutant to Ki for wild type HIV1 3B reverse transcriptase. Summed up:
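Initial velocities came from radioactive nucleotide incorporation into poly(rA)/oligo(dT) 10:1, sampled every 2 min. Inhibitor spanned 0.2–5 Ki, with Lineweaver-Burk and Dixon plots. Fold-resistance is Ki mutant / Ki wild type.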

Data set [14] in a line: Resistance index, Ratio of EC50 for drug-resistant HIV1 with RT K103N mutation in MT4 cells to EC50 for HIV1 NL43 in MT4 cells.
Data set [15] can be described thus: Resistance index, Ratio of EC50 for drug-resistant HIV1 with RT Y181C mutation in MT4 cells to EC50 for HIV1 NL43 in MT4 cells.
The nature of data set [16]: Resistance index, Ratio of EC50 for drug-resistant HIV1 with RT Y188L mutation in MT4 cells to EC50 for HIV1 NL43 in MT4 cells.
Data set [17] can be described thus: Resistance index, Ratio of EC50 for drug-resistant HIV1 with RT IRLL98 mutation in MT4 cells to EC50 for HIV1 NL43 in MT4 cells.
The test system of data set [18] is Human immunodeficiency virus 1. Nature of the data set: Antiviral activity against HIV1 NL43 in MT4 cells assessed as inhibition of viral induced cytopathic effect after 5 days by MTT method. The conditions noted are these: Human immunodeficiency virus 1, NL43, MT4, 120 h.
Data set [19] has as its target Human immunodeficiency virus type 1 reverse transcriptase (Human immunodeficiency virus 1, UniProt Q72547, V179D). Nature of the data set: Inhibition of HIV1 reverse transcriptase V179D mutant.
Data set [20] relates to Human immunodeficiency virus 1. As to the kind of experiment: Antiviral activity against HIV1 NL43 in MT4 cells assessed as inhibition of viral induced cytopathic effect after 4 days by MTT method. Type of data set: functional, organism-based.
Where [21] appears, read: Human immunodeficiency virus 1, MT4.

The text below walks through data of ChEMBL document CHEMBL1137561 (J Med Chem, 2007).

One may read the EC50 as the concentration at which the effect is half-maximal. In general, CC50 refers to the concentration that lowers cell viability or growth by half. Read a high CC50 as lower toxicity to the cells. For orientation: Ki means a measure of affinity in units of concentration, obtained from inhibition or displacement. Low values mean tighter binding, high ones weaker binding.

Where only a bound is given, the exact number is not on record here.

For `CCCN(C)c1nc(C(C)c2c(F)cccc2F)c(C)c(=O)[nH]1` (centres undefined), the EC50 in data set [1] stood at 0.01 µM; in data set [2] it was 0.0006 µM; in data set [3] it was 0.03 µM; in data set [6] (setting [21]), 0.001 µM; in [18], 0.0006 µM. The same compound returned a CC50 at 96 h in [4] of over 78 µM. Further, the “Ratio CC50/EC50” value in [5] is recorded as over 130000. Further, the inhibition constant (Ki) in [7] came out at 0.03 µM; in data set [8], 0.17 µM; in data set [9], 0.18 µM; in [10] it was 0.02 µM; in [11], 1.26 µM; in data set [12] it was 1.43 µM. Also, the Ratio Ki in data set [13] came out at 42. Besides, the “Ratio EC50” value turned out to be 17 in data set [14], 1 in [15], 50 in data set [16] and 1.7 in data set [17].

For `CCc1c(C(C)c2c(F)cccc2F)nc(N(C)C)[nH]c1=O` (centres undefined), the EC50 in data set [1] was 0.25 µM; in data set [2], 0.1 µM; in data set [3] it was 0.55 µM; in [6] (setting [21]), 0.88 µM; in data set [18], 0.002 µM. This compound also had a CC50 at 96 h in data set [4] of over 81 µM. The “Ratio CC50/EC50” value in data set [5] is over 40500. The Ki in data set [7] was found to be 0.05 µM; in data set [8], 2 µM; in data set [9] it was 4 µM; in data set [10] it was 0.06 µM; in [19], 0.03 µM; in [11], 5 µM. In addition, the affinity in [12], expressed as Ki, was 10 µM. For the same compound, in data set [13], the Ratio Ki is 100. In addition, the “Ratio EC50” value in data set [14] is recorded as 125; in data set [15] it was 50; in data set [16], 275; in data set [17], 440.

For `CCN(C)c1nc(C(C)c2c(F)cccc2F)c(C)c(=O)[nH]1` (centres undefined), the concentration giving a half-maximal response (EC50) came out at 0.02 µM in data set [1]; 0.002 µM in [2]; 0.03 µM in data set [3]; 0.003 µM in data set [6] (setting [21]); 0.0003 µM in [18]. This compound yielded a half-maximal cytotoxic concentration (CC50) at 96 h in [4] of 81 µM. The “Ratio CC50/EC50” value in [5] is recorded as 270000. The Ki in data set [7] was 0.04 µM; in [8], 0.5 µM; in [9], 2.5 µM; in [10], 0.02 µM; in data set [19] it was 0.02 µM; in data set [11], 10 µM. Besides, the affinity in data set [12], expressed as Ki, was 4 µM. In [13], the Ratio Ki came to 250. Further, the “Ratio EC50” value in data set [14] was 67; in data set [15] it was 7; in data set [16], 100; in [17] it was 10.

For `Cc1c(C(C)c2c(F)cccc2F)nc(N2CCSCC2)[nH]c1=O` (centres undefined), the EC50 was 1.24 µM in data set [1]; 0.03 µM in data set [2]; 0.86 µM in data set [3]; 0.003 µM in data set [20]; 0.06 µM in data set [6] (mt4). This compound also returned a CC50 at 96 h in data set [4] of over 71 µM. Also, in [5], the “Ratio CC50/EC50” value is listed as over 23667. Further, the Ki is 0.06 µM in data set [7]; 10 µM in data set [8]; 5 µM in data set [9]; 0.03 µM in [10]; 0.02 µM in [19]; over 20 µM in data set [11]. The affinity in [12], expressed as Ki, was 4 µM. The “Ratio EC50” value in [14] is 413; in data set [15], 10; in data set [16], 287; in data set [17], 20.

As to `Cc1c(C(C)c2c(F)cccc2F)nc(SC2CCCC2)[nH]c1=O` (centres undefined), the 50% effective concentration (EC50) is 0.225 µM in data set [1]; 0.097 µM in data set [2]; over 3 µM in [3]; 0.12 µM in [6] (setting [21]); 0.001 µM in data set [18]. The same compound gave a 50% cytotoxic concentration (CC50) at 96 h in data set [4] of over 3 µM. Also, the “Ratio CC50/EC50” value in data set [5] was over 3000. In addition, the inhibition constant (Ki) in [7] worked out at 0.005 µM; in data set [8], 0.03 µM; in [9] it was 0.3 µM; in data set [10] it was 0.5 µM; in data set [19], 0.25 µM; in data set [11], 0.9 µM. Also, the Ki in data set [12] was 1.4 µM. Besides, in data set [13], the Ratio Ki amounted to 180. For the same compound, the “Ratio EC50” value in data set [14] came out at 225; in data set [15], 97; in data set [17], 120.

Regarding `Cc1c(C(C)c2c(F)cccc2F)nc(N(C)C(C)C)[nH]c1=O` (centres undefined), the 50% effective concentration (EC50) in [1] came to 0.006 µM; in data set [2], 0.0007 µM; in data set [3], 0.04 µM; in [6] (setting [21]), 0.001 µM; in data set [18] it was 0.0005 µM. This compound also had a 50% cytotoxic concentration (CC50) at 96 h in data set [4] of over 81 µM. Besides, the “Ratio CC50/EC50” value in data set [5] is given as over 162000. In addition, the Ki came to 0.04 µM in data set [7]; 0.08 µM in data set [8]; 10 µM in data set [9]; 0.03 µM in data set [10]; 0.85 µM in [11]; 1.19 µM in [12]. Also, in [13], the Ratio Ki was found to be 21. Moreover, the “Ratio EC50” value in data set [14] stood at 12; in data set [15], 1.4; in [16] it was 80; in data set [17], 2.

Regarding `Cc1c(C(C)c2c(F)cccc2F)nc(N(C)C)[nH]c1=O` (centres undefined), the 50% effective concentration (EC50) in [1] was 0.05 µM; in [2], 0.014 µM; in data set [3], 0.05 µM; in data set [6] (setting [21]) it was 0.005 µM; in [18], 0.0003 µM. Further, the CC50 at 96 h in [4] was over 17 µM. The “Ratio CC50/EC50” value in [5] is given as over 56667. For the same compound, the Ki is 0.1 µM in data set [7]; 0.5 µM in data set [8]; 1 µM in data set [9]; 0.1 µM in data set [10]; 2 µM in data set [19]; 4 µM in [11]. The affinity in data set [12] corresponds to a Ki of 0.5 µM. In addition, the Ratio Ki in [13] came out at 40. In addition, the “Ratio EC50” value is recorded as 167 in data set [14], 47 in [15], 167 in data set [16] and 17 in data set [17].
